Most compounds without a hit are left out; they make up all but 3.5% or so of the library.
RGS4 act: RGS4 potentiation or activation; HEK293 M3R/inducible RGS4, carbachol calcium flux Fluo4; hits give low values; 310,000 tested, 0.92% active; B-score at 10 µM; AID 463111;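 active = B-score of the integrated calcium signal more than 4 SD below the library mean, with starting fluorescence not abnormally high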;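 note: negative B-score means reduced calcium response which marks RGS4 activation or potentiation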
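test system = HEK293 cells with stable M3R and inducible RGS4 | schedule = recording 10 s baseline at 1 Hz, 100 s post-agonist | technique = Fluo4-AM (2 µM) calcium-flux fluorescence, kinetic read | measure = Agonist-evoked peak-minus-minimum fluorescence over baseline, integrated ratio, B score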
RGS4 inh: human RGS4 inhibition | HEK293 M3R/RGS4 inducible, Fluo-4 calcium flux; hits give high values; triggered by carbachol at its EC20 | B-score at 10 µM | 310,000 tested, 0.45% active | AID 463165 | P49798;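 active = B-score, a plate-corrected calcium signal, over three deviations above library mean, with baseline fluorescence within five deviations of library mean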;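 note: RGS4 expression induced by doxycycline in cells with stable M3 receptor; B-score is computed from the integrated fluorescence ratio over baseline after carbachol; higher B-score means a larger calcium signal and so more RGS4 inhibition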
Target sequence (P49798 whole entry, looked up): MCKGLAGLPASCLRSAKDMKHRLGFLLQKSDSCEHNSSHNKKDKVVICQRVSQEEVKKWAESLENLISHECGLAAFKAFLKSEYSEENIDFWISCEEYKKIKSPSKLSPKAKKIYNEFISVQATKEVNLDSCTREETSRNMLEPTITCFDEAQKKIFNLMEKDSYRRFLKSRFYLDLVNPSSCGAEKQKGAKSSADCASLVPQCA
MrgX1 allo act: allosterically activates human MrgX1 receptor signaling | 310,000 tested, 0.63% active | Q96LB2 | B-score at 10 µM | AID 588675 | MrgX1-HEK293, Fluo-4 calcium flux, FDSS; hits give high values;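 active = plate-corrected calcium response at least 3 library SD above typical, normal starting fluorescence, not activating the receptor alone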;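 note: compound read alongside a low EC10 to EC30 dose of BAM8-22 agonist; peak minus trough fluorescence over baseline measured at the second addition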
Target sequence (Q96LB2 whole entry, looked up): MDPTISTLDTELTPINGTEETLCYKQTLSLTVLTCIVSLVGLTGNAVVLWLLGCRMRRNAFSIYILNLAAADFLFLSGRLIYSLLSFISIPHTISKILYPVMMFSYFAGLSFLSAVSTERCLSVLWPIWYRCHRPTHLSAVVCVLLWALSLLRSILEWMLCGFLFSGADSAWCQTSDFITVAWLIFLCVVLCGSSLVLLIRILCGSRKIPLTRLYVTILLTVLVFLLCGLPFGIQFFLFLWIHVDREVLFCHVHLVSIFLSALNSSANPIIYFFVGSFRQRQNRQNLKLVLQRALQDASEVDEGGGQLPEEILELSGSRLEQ
MrgX1 antag: human MrgX1 receptor antagonism, primary screen | Q96LB2 | B-score at 10 µM | AID 588676 | MRGX1-HEK293 calcium flux, Fluo-4, BAM8-22 antagonism; hits give low values | 310,000 tested, 1.3% active;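 active = calcium-response B-score plate-corrected more than 3 library SD below zero, starting fluorescence within 5 deviations, no agonist response on first addition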;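 note: peak minus trough fluorescence over baseline after final BAM8-22 challenge near maximal dose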
MrgX1 agonist: agonists of human MrgX1 receptor; Q96LB2; MrgX1-HEK293 cells, Fluo-4 calcium fluorescence, agonist mode; hits give high values; B-score at 10 µM; 310,000 tested, 0.44% active;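 active = calcium response B-score plate-corrected fluorescence ratio at least 3 library SD, with starting fluorescence B-score inside 5 SD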
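Assay system: MrgX1-expressing HEK293 cells / Amount: fifteen thousand cells per well / Doses: test compound in the initial addition of three / Timing: cells plated overnight, dye loaded 0.5 h 37 °C, 0.5 h room temperature / Technique: kinetic calcium dye fluorescence, Fluo-4 NW / Control set: positive and negative controls per plate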
Starred values were filed as active, the others as inactive; i = inactive; · = no result given.

SMILES	RGS4 act	RGS4 inh	MrgX1 allo act	MrgX1 antag	MrgX1 agonist
Cc1cc(C)n2nc[n+](C)c2n1	i	i	i	i	i
CCCCCOc1ccc(NC(=O)C(=O)NCC2CCCN2CC)cc1 (stereo unspecified)	i	i	i	-7*	i
COC(=O)C1=C(C)NC(=S)NC1c1ccc(-c2cc(Cl)ccc2Cl)o1 (stereo unspecified)	i	i	i	i	i
COc1ccc(C(=O)N/C(=C\c2cccc([N+](=O)[O-])c2)C(=O)Nc2cccc(C(=O)O)c2)cc1	i	i	i	-6.9*	i
CCCc1ccc2oc(C(=O)N3CCNC(=O)C3CC(=O)OC)c(C)c2c1 (stereo unspecified)	i	i	i	i	i
C/C(=N/OC(=O)c1c(-c2ccccc2Cl)noc1C)c1cnccn1	-9.8*	i	i	i	i
COc1ccc(OC)c(N=CC2=C(O)CC(C)(C)CC2=O)c1	i	i	i	i	i
CC1=CC(=O)C=C(C)C1=NOc1ccc([N+](=O)[O-])cc1	i	i	i	i	33*
Cc1cccc(CS(=O)(=O)c2nnc([C@H](Cc3ccccc3)NC(=O)OC(C)(C)C)o2)c1	i	i	i	i	i
CCN(CC)C(=O)CSc1ncnc2c(-c3ccc(OC)cc3)nsc12	i	i	i	i	i
CCN1C(=O)/C(=C\N2CCN(C)CC2)SC1=S	i	i	i	-4.6*	i
Cc1ccc(-c2nnn(CC(=O)N(c3cccc(F)c3)C(C(=O)NC3CCCC3)c3ccco3)n2)o1 (stereo unspecified)	i	i	i	-6.6*	i
C=CCn1c2ccccc2c2nnc(SCCN3CCCCC3)nc21	-7.3*	i	i	i	i
CCOC(=O)c1sc(NC(=O)CSc2nc3ccccc3s2)c(C(=O)OCC)c1C	i	i	i	i	i
CN(C)S(=O)(=O)c1cccc(NC(=O)CSc2cccc3cccnc23)c1	-7.3*	i	i	i	i
COc1ccc(CNC(=O)C(c2cccs2)N(Cc2ccco2)C(=O)Cc2cccs2)cc1 (stereo unspecified)	-7.4*	i	i	i	i
COc1ccc(-c2csc(NC(=O)c3ccc(OCC(=O)N4CCOCC4)c(OC)c3)n2)cc1	i	i	i	-5.1*	i
COc1ccc(C(=O)NC(=S)NNC(=O)c2ccc(NC(=O)C(C)C)cc2)cc1	i	i	i	-5.8*	i
CC(=O)N1CCN(c2ccc(NC(=O)c3ccc([N+](=O)[O-])cc3Cl)cc2)CC1	i	i	i	i	i
CCN(CC)C1CCN(C(=O)c2cc(COc3ccccc3SC)on2)C1 (stereo unspecified)	i	i	i	i	i
CCOC(=O)c1ccc(NC(=S)N2CCC(O)CC2)cc1	i	i	i	i	i
CN(C)CC/C=C1\c2cc(F)ccc2CSc2ccccc21	-8.8*	i	i	i	i
N#Cc1cc([N+](=O)[O-])ccc1Oc1cccc(/C=N/NC(=O)c2cccc(Cl)c2)c1	i	i	i	i	i
CCOc1ccc(C(=O)Nc2cc(-c3nc4ccccc4[nH]3)ccc2C)cc1[N+](=O)[O-]	-7.1*	i	i	i	i
COc1cc(/C=C2\CC/C(=C\c3cc(OC)c(OC)c(OC)c3)C2=O)cc(OC)c1OC	i	i	i	i	i
SMILES	RGS4 act	RGS4 inh	MrgX1 allo act	MrgX1 antag	MrgX1 agonist
CCCCCCSc1cc(-c2nc3cnccn3c2NCc2ccccc2)ccc1OC	-9.7*	i	i	i	i
CCN(CC(=O)Nc1ccc2c(c1)OCCO2)C(=O)c1ccc(C)c(S(=O)(=O)N2CCOCC2)c1	i	i	i	i	i
CCOc1ccc(C(C(=O)NC2CCCC2)N(Cc2ccccc2)C(=O)c2nsc(Cl)c2Cl)cc1 (stereo unspecified)	-7.2*	i	i	i	i
CC(C)NC(=O)[C@H]1N2C(=O)c3ccccc3C2SC1(C)C (stereo partly specified)	i	i	i	i	i
COc1ccc(OCCOC(=O)c2cc(S(=O)(=O)N3CCOCC3)c(Cl)cc2Cl)cc1	i	i	i	i	i
CCOC(=O)[C@@H]1[C@H]2COc3ccc(Br)cc3[C@H]2N2C(=O)N(c3ccc(F)cc3)C(=O)[C@]12C	i	i	i	i	i
Cc1ccc(/C=C2/NC(=O)N(Cc3ccccc3F)C2=O)s1	i	i	i	-7.5*	i
CCCCCC(O)(CCN1CCCCC1)c1ccc(OCC)cc1 (stereo unspecified)	-8.8*	i	i	i	i
Cc1cccc(-c2cc(C(=O)Nc3ccc4c(c3)OCCO4)c3ccccc3n2)c1	-7.2*	i	i	i	i
Cc1ccc(-n2c3nc(=O)[nH]c(=O)c-3cc3cc([N+](=O)[O-])ccc32)cc1	i	i	i	i	53*
Nc1c(-c2ccc(Cl)cc2)cnn1-c1cc(C(F)(F)F)cc(C(F)(F)F)c1	i	i	14*	i	i
COC(=O)C(=Cc1ccccc1[N+](=O)[O-])C(=O)OC	i	i	i	i	50*
Cc1ccccc1CN1C(=O)C(C)S/C1=N/N=C/c1ccco1 (stereo unspecified)	i	i	13*	i	i
Cc1cnc(Sc2ncccc2[N+](=O)[O-])nc1	i	i	i	i	i
CCN(CC)CCN1c2ccccc2Sc2ccccc21	-7.1*	i	i	i	i
C=CCN1C(=O)C(CC(=O)Nc2ccc(OCCC)cc2)N(CCCN2CCN(Cc3ccccc3)CC2)C1=S (stereo unspecified)	i	i	9.4*	i	i
CCN(CC)c1ccc(/C=C(\C#N)C(N)=S)cc1	i	i	i	i	i
CC(=O)Nc1cc2c(cc1Br)OCCO2	i	i	i	i	i
O=[N+]([O-])c1ccc(C2CCCC/C2=N/OCc2ccccc2F)c([N+](=O)[O-])c1 (stereo unspecified)	-7.7*	i	i	i	i
COc1ccc(/C=N/NC(=O)CCn2cnc(-c3ccccc3)c2-c2ccccc2)cc1OC	i	i	i	-5.6*	i
CN1C(C(=O)NCc2cccc(Br)c2)CC2Cn3c(nc4cc5ccccc5cc43)C21 (stereo unspecified)	i	i	i	i	i
Cc1ccc(C(=O)C(C)OC(=O)Cc2n[nH]c(=O)c3ccccc23)cc1 (stereo unspecified)	i	i	i	i	i
O=c1[nH]c2ccsc2c(=O)n1-c1ccc(F)c(Cl)c1	i	i	i	i	i
O=[N+]([O-])c1ccc(NC(=S)NCCc2ccc(F)cc2)cc1	i	i	i	i	30*
Oc1ccc(N=C/C=C/c2ccc(Br)cc2)cc1-c1nc2ccccc2s1	i	6.2*	i	i	i
CCOc1ccc(CNC(=O)CCCOc2cc(=O)n(C)c3ccccc23)cc1	i	i	i	i	i
Cc1ccc(-c2csc3ncnc(NCCC(=O)O)c23)cc1	i	i	i	i	i
